Compound activity: PubChem BioAssay, several laboratories
Runt-SMMHC FRET: blocks binding of human RUNX1 Runt domain to CBFb-SMMHC; inhibition, % at 20 µM; Cerulean-Runt/Venus-CBFb-SMMHC FRET ratio 530/480, 1 h; AID 1434; actives 0.74% (n = 220,000);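 active = mean inhibition across duplicate retests at 20 µM reaching about 50%, limit read from the data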;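 also: 0% = DMSO wells and 100% = wells with excess untagged CBFb-SMMHC; inhibitors lower the FRET ratio by blocking Runt binding to CBFb-SMMHC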
RanGTP-Imp inh: inhibitors of RanGTP-importin-beta interaction, primary screen, biochemical, FRET, CFP-Ran, YFP-importin-beta, homogeneous. cell-free CFP-Ran/YFP-importin-beta FRET ratio. inhibition, % (no concentration beside the values). actives 1.1% (n = 300,000);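 active = more than half of the replicate wells show a fall in the fluorescence ratio signal beyond about 16%, limit read from the data, passing the limit was not always enough; inconclusive = exactly half of the replicate wells pass the set limit; inactive = fewer than half of replicates pass the limit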;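 also: 0% = DMSO wells and 100% = Ran loaded with GDP instead of GTP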
Hck Nef HTS: inhibitors of human Hck kinase activated by Nef. P08631. Recombinant Hck-YEEI plus Nef, Z-Lyte FRET kinase assay. inhibition, % at 20 µM. actives 0.68% (n = 220,000). AID 463187;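 active = Hck-Nef kinase inhibition above about 50%, limit read from the data; inactive = inhibition below that limit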;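 also: 0% = DMSO with Hck plus Nef and 100% = Hck alone without Nef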
Target sequence (P08631 whole entry, looked up): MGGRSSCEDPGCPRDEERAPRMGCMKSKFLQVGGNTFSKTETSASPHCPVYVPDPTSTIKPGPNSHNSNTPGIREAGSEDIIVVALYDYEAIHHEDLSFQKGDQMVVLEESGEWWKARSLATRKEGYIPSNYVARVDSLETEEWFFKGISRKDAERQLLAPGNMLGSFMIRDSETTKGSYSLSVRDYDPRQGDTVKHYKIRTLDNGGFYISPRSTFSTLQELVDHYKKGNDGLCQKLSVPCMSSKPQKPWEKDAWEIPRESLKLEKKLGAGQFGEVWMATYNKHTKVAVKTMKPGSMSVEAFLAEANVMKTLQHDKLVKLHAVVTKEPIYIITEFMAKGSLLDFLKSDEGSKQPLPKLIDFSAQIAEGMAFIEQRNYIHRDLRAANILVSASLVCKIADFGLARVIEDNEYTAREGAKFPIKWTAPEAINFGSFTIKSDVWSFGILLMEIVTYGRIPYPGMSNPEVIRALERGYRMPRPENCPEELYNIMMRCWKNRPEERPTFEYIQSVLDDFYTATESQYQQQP
Runt-CBFb FRET: inhibitors of human RUNX1 Runt domain binding to CBFb; Q01196+Q13951; actives 0.46% (n = 220,000); inhibition, % at 20 µM; Cerulean-Runt/Venus-CBFb FRET ratio 530/480, 1 h; AID 1496;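 active = inhibition over about 50% at 20 µM in the single-dose screen, limit read from the data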;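 also: 0% = DMSO wells and 100% = excess unlabeled CBFb competitor control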
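Schedule: protein complex preformed 1 h, compound exposure 1 h, room temperature, dark; test system: Cerulean-labeled Runt domain protein; amount: 100 nM per protein; buffer or medium: Tris 50 mM pH 7.5, KCl, K2SO4, 0.01% BSA; read-out: loss of energy transfer signal; detection: FRET fluorescence; controls: 5 µM unlabeled CBFb as full-inhibition high control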
Tb hexokinase: T. brucei hexokinase 1 inhibition; AID 1430; inhibition, % at 10 µM; recombinant TbHK1, G6PDH-coupled NADH A340; actives 0.11% (n = 220,000);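 active = inhibition of 50% or more in the single-dose primary screen; inactive = inhibition below 50%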
p97 inhibitor: blocks human p97 ATPase activity | actives 0.42% (n = 220,000) | P55072 | inhibition, % at 8 µM | recombinant p97 ATPase, Kinase-Glo ATP luminescence, 3 h; in the data active = inhibition above about 15%;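 also: 0% = DMSO vehicle and 100% = wells lacking enzyme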
YIC FRET counter: counter-screen: alters YIC FRET probe signal; shares compounds with RanGTP-Imp inh; actives 40% (n = 1,000); IC50, µM; Purified YIC probe, intramolecular FRET ratio YFP/CFP;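 active = fitted half-maximal inhibitory concentration no more than tenfold above the top dose tested; inconclusive = flat fit with 30 to 70% activity, or poor fit; inactive = half-maximal concentration beyond tenfold above the top dose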
The depositor's hits bear a star; ? = inconclusive; · = not tested or not shown. Sampled rows, rich in hits. Any-hit rate of the full collection: about 2.1%.

SMILES | Runt-SMMHC FRET | RanGTP-Imp inh | Hck Nef HTS | Runt-CBFb FRET | Tb hexokinase | p97 inhibitor | YIC FRET counter
CCOC(=O)c1ccc(NC(=O)N2CCN(Cc3ccccc3)CC2)cc1 | -3.8 | -0.7 | 16.5 | 0.0 | 0.1 | 4.0 | ·
O=C(CCN1C(=O)COc2ccccc21)N1CCCCC1 | 3.3 | 23.7* | 1.1 | 0.9 | -3.6 | -0.7 | >50
CC(C)CCN(CCC(C)C)CC(O)Cn1c2ccccc2c(=O)c2ccccc21 (configuration not stated) | 82.5* | 57.2* | 117.2* | 107.1* | 10.6 | 2.5 | 3.73*
Cc1c(CC(=O)O)c(=O)oc2c(C)c3occ(-c4ccc(F)cc4)c3cc12 | · | 24.3* | · | · | · | · | >50
O=C1/C(=C/c2cccs2)SC(=S)N1NS(=O)(=O)c1ccccc1 | -4.4 | -0.7 | 77.6* | 0.4 | 22.1 | -0.9 | ·
N#Cc1ccccc1S(=O)(=O)N1CCN(CC(=O)NC(=O)NC2CCCCC2)CC1 | · | -0.4 | · | · | · | · | ·
CCOC(=O)Cc1csc(NC(=O)CSc2nccn2C)n1 | · | 3.8 | · | · | · | · | ·
COc1ccc(Oc2nc3c(C)cccn3c(=O)c2/C=C(\C#N)C(N)=O)cc1 | 82.3* | 21.8* | 29.6 | 34.0 | -6.1 | 6.0 | 6*
Cc1cc(NCCN2CCOCC2)n2c(nc3ccccc32)c1C#N | 30.6 | 5.3 | 25.3 | 12.4 | -3.3 | -0.6 | ·
O=C(c1cc([N+](=O)[O-])ccc1N1CCOCC1)N1CCN(S(=O)(=O)c2cc(Cl)ccc2Cl)CC1 | · | 0.2 | · | · | · | · | ·
COC(=O)C1=C(O)/C(=C\c2cc(C)n(-c3ccccc3C)c2C)N=C1C | 16.5 | 19.7* | 15.9 | 9.5 | -27.4 | -6.1 | 43.9*
Cc1ccc(S(=O)(=O)N2CCC(C(=O)N/N=C/c3ccncc3)CC2)cc1 | -2.3 | -0.5 | 25.0 | 0.6 | -7.9 | 3.2 | ·
CCOC(=O)C1=C(C)NC2=C(C(=O)C(C(=O)OCC)C(c3ccc(OC)cc3)C2)C1c1ccccn1 (configuration not stated) | 74.7* | 18.0* | 10.8 | 39.0 | -6.3 | -1.2 | 27.5*
COc1ccc2cc(C(C)=O)c(=O)oc2c1 | 61.8* | 18.5* | 4.4 | 19.4 | -25.6 | 2.7 | 34.6*
CCOc1ccc(N(C)C(=O)CCc2nnc3ccc(N4CCCCC4)nn23)cc1 | · | 1.7 | · | · | · | · | ·
Cc1ccc(C(=O)NCc2ccco2)cc1S(=O)(=O)N1CCOCC1 | -11.1 | 25.2* | 0.8 | · | -2.3 | 4.9 | >50
CC(C)n1cnc2c(N(C)c3cccc(Cl)c3)nc(N(CCO)CCO)nc21 | -1.1 | 5.4 | 23.1 | 0.9 | -14.8 | · | ·
CCCCn1c(=O)nc2n(-c3ccc(OC)cc3)c3ccccc3cc-2c1=O | 27.1 | 8.8 | -10.0 | 16.8 | -13.3 | 0.7 | ·
Cc1ccc(NC(=O)c2cccc3c2C(=O)N(C2CCCCC2)C3)c(Cl)c1 | · | 1.5 | · | · | · | · | ·
NN1C(=O)/C(=C2/Sc3ccccc3N2CCCS(=O)(=O)O)SC1=S | · | 13.7 | · | · | · | · | ·
O=C(NCC1CCN(Cc2ccccc2Cl)CC1)Nc1ccccc1F | · | 16.6* | · | · | · | · | >50
Cc1ccc(N2CC(=O)N(NC(=O)c3sc4nc(C)cc(C)c4c3N)CC2=O)cc1 | 7.5 | 20.0* | 21.3 | 5.8 | -16.9 | 5.4 | >50
Cc1ccc(C)c(N2CC(C(=O)Nc3nccs3)CC2=O)c1 (configuration not stated) | · | 3.6 | · | · | · | · | ·
CC(=O)Oc1cc2oc(=O)cc(C)c2cc1OC(C)=O | 41.9 | 30.2* | 68.2* | 81.0* | -13.2 | -2.9 | 44.8*
CC(C)Cc1ccc(CN2CCC(n3nccc3NC(=O)C3CCCC3)CC2)cc1 | · | 21.6* | · | · | · | · | >50
SMILES | Runt-SMMHC FRET | RanGTP-Imp inh | Hck Nef HTS | Runt-CBFb FRET | Tb hexokinase | p97 inhibitor | YIC FRET counter
CCC(C)NC(=O)c1ccc(CSc2nc3ccncc3n2Cc2ccc(F)cc2)cc1 (configuration not stated) | 1.2 | 1.0 | -24.1 | -6.0 | -2.4 | 5.1 | ·
COCCNC(=O)Cn1cnc2c(cnn2-c2ccc(C)cc2)c1=O | · | 0.1 | · | · | · | · | ·
COc1ccc(OC)c(S(=O)(=O)n2ccnc2C)c1 | 3.4 | 27.0* | 0.2 | 0.5 | -3.2 | -5.5 | >50
C=CCN1C(=O)c2ccc(C(=O)N3CCN(S(=O)(=O)c4ccccc4Br)CC3)cc2C1=O | · | 3.0 | · | · | · | · | ·
Cc1ccc(Cn2ccc(NC(=O)c3noc4c3CCc3ccccc3-4)n2)cc1 | -6.3 | 33.4* | -2.5 | 2.2 | -20.8 | 2.3 | >50
Cc1c(N=Cc2c(O)n(Cc3ccco3)c(=O)c3ccccc23)c(=O)n(-c2ccccc2)n1C | -104.1 | 21.9* | 14.3 | -64.6 | -16.3 | 7.5 | 22.7*
COc1ccccc1N=C(C)C1=C(O)CC(c2ccccc2)CC1=O (configuration not stated) | -0.6 | 20.0* | -6.2 | -1.9 | -4.6 | 2.0 | >50
CSc1nccc(-c2sc(SC)c(C#N)c2-c2ccccc2)n1 | 1.9 | 1.3 | -10.7 | 1.9 | -1.0 | -7.9 | ·
COc1ccc(Cl)cc1NS(=O)(=O)N1CCOCC1 | · | -3.5 | · | · | · | · | ·
CCOc1cc(C2C(C#N)=C(N)SC(N)=C2C#N)ccc1OCCN1CCOCC1 | 15.3 | ? | 1.1 | 23.6 | -19.5 | 6.8 | ·
CCCn1c(N)c(N(CCOC)C(=O)CSCC(=O)Nc2cccc(C)c2)c(=O)[nH]c1=O | · | -1.5 | · | · | · | · | ·
COCCn1c(Cc2ccccc2)nnc1SCC(=O)NC1CC1 | · | 2.4 | · | · | · | · | ·
CCOC(=O)C1=C(C)NC2=C(C(=O)C(C(=O)OCC)C(c3ccccc3OC)C2)C1c1ccccn1 (configuration not stated) | 83.2* | 18.3* | 33.7 | 20.8 | -12.8 | -4.9 | 23.2*
CCOC(=O)c1cnn(CCOC(=O)c2cccs2)c1NC(=O)c1cccs1 | 1.3 | · | 2.7 | 0.1 | 2.0 | 2.6 | ·
C/C(N)=C(/C#N)C(=O)COc1ncnc2ccccc12 | · | 21.8* | 0.0 | · | 8.5 | 10.1 | >50
O=C(c1ccccc1)c1cc2ccc(O)cc2oc1=O | 174.0* | 27.4* | 69.3* | · | -11.1 | -6.0 | 18.2*
O=c1[nH]nc(SCc2cc(Cl)ccc2Cl)c(=O)[nH]1 | 1.0 | -2.2 | 36.4 | 1.2 | 6.2 | 5.1 | ·
CCN(CC)c1ccc(/C=N/NC(=O)c2ccc3nc[nH]c3c2)c(O)c1 | 61.7* | 37.8* | 8.2 | 42.6 | -16.9 | 4.1 | 13.3*
COc1ccc(-c2cc(C(F)(F)F)n3nc(N)nc3n2)cc1 | 58.9* | 27.0* | 38.0 | 26.5 | -35.2 | -0.7 | 20.7*
O=C1/C(=C/N(C(=O)c2ccco2)c2ccc(Cl)cc2)Sc2ccccc21 | 74.9* | 9.8 | 6.1 | 21.3 | 2.3 | 2.5 | ·
O=c1ccc(=O)n(-c2ccccc2)[nH]1 | 9.5 | 2.5 | 8.4 | 15.1 | -2.9 | 4.0 | ·
Cc1cccc(/C=N/c2sc3c(c2C(=O)OC(C)(C)C)CCN(C)C3)c1O | 14.5 | ? | -0.1 | 31.3 | -9.2 | -5.3 | ·
C1=CC(c2cc3ccccc3o2)OC(CCc2ccccc2)C1 (configuration not stated) | · | 4.9 | · | · | · | · | ·
